In the EternaBench riboswitch data:

System: MS2 coat protein
Assay: apparent Kd, MS2 coat protein; higher = weaker binding; RNA-MaP array; FMN 200 µM where present
Outline: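 Stalled E. coli RNA polymerase transcribed each design on Illumina sequencing-chip clusters. The clusters were titrated with SNAP-549-labelled MS2 coat protein, starting at 0.7 or 1.5 nM and doubling up to 3 µM, first without ligand and then with constant ligand, in 100 mM Tris-HCl pH 7.5, 80 mM KCl, 4 mM MgCl2, BSA, DTT, yeast tRNA and Tween-20. Green signal was normalised to red-channel RNA signal and to the control-cluster median Fmax. The apparent Kd is the median of filtered binding-curve fits made for each cluster.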

[1] = designed as: OFF switch for flavin mononucleotide, no ligand
[2] = ligand present: flavin mononucleotide, designed as: OFF switch for flavin mononucleotide
[3] = designed as: ON switch for flavin mononucleotide, no ligand
[4] = ligand present: flavin mononucleotide, designed as: ON switch for flavin mononucleotide

Sequence	apparent Kd [1] [nM]	apparent Kd [2] [nM]	apparent Kd [3] [nM]	apparent Kd [4] [nM]
UUUAUGAAGCUUCGUCAAUACAGUUAGGAUAUGAGAGACAUGAGGAUCACCCAUGUGCAUGUUGAUUAGAAGGAACAACUAUCU	17.6	15.1	–	–
ACGACGAAAGUCGAACGAUGUAGCAGAAGGACAUGAGGAUCACCCAUGUCAGCUGUAACAGCCAUGUAGGAUAUGCUACAUCGG	4.37	5.85	–	–
CUGGAAGUCACAGGAUAUCCGGACACAUGUCCAGGAGAAGGGUGAGUAGUUUCACAUGAGGAUCACCCAUGUGGCGGUUCCAGA	–	–	264	21.2
UACAUUACUUAGAAGGGAUAUAUAUAAUUUUAGUCAGGAUAUAGAUACAAUACAACAUGAGGACAUGAGGAUCACCCAUGUAUU	–	–	17.9	13.4
UUGUGCUUAGAGAAGGUUCAAACUACAUAUUGCGCACAUGAGGAUCACCCAUGUUGGUGAAUAAGAAAGGAUAUUUGACUGUGC	487	360	–	–
GAGAAGUCAGGAUAUGCUGCUCGUCACUUGCGUGAUGAGUAGCAGAAGGGACAUGAGGAUCACCCAUGUAAAGC	47.3	53.6	–	–
UCGUGCCGGGUUGCGAGCGACCCACAUGAGGAUCACCCAUGUAGAAGGACCAGCGUCGGCCCUUGGUAGGAUAUACAUGAACUC	113	152	–	–
CCAUAAAAGAUCCAAAAUUACAACAUGAGGAUCACCCAUGUGCAGGAUAUCGUGACAGUGAAGUACGAGAAGGGCAGACACUGC	197	208	–	–
GUCUUCAUGACAUGAGGAUCACCCAUGUGUUAUAUUUUUACUAAGGAUAUAUUUUUAAUGUUGAGAUAGAAGGUAGUUUCGGUC	101	121	–	–
GAUCCGUGGCUUUCGCUUUGUUCACAUGAGGAUCACCCAUGUAGAAGGUAGCGGUUGAAUUUCGCUGAGGAUAUACAUAGGUGC	13.4	24.3	–	–
AGCUGUGGCAGAGGAUAUACUCCUAAAAUCCAUUGCAAAUAGCGAUGGACAUGAGGAUCACCCAUGUAGAAGGCUGUCUCAGCA	57.2	649	–	–
GCUGGACGUCGAGGAUAUGGGUGUGCGAGUCUUGGCACUGGACAUGAGGAUCACCCAUGUCGCUUCCAGAAGGCGACGUCCCUA	–	–	35.1	6.55
ACAUGAGGAUCACCCAUGUGGAGUGAAGAAGGUAGAUACUUAUGACUCUCCCAUGUACAUAGGACUGAGGAUAUUCUAAUAAUU	–	–	30.8	24
UAAAUACAUGAGGAUCACCCAUGUCAAAAGACAUGAGGAUAUGUACAGACUUCGGUCUGUACAGAAGGCAUGAAUA	–	–	652	46.7
UGGUACUAGGGAGGAUAUGGGAAGAGACAUGAGGAUCACCCAUGUUUAAGAAUGCCGAGAGGCAACUAGAAGGCCCUAGUACCU	–	–	38.8	7.42
AGUAAGAUGCAGAAGGUGUCAGCGAGAGCUGCGACAUGAGGAUCACCCAUGUACAAGUGAGUGUACAAGGAUAUGCAUCUUACA	–	–	192	24
UUCGUGCAGCUUAGCUGUACGCGUACAUGAGGAUCACCCAUGUAGGAUAUGGUAGGCUUUGCUUACUAGAAGGAUAGUGUGAUC	215	70.5	–	–
GUCAGCUCGUGAGGAUAUACAUCACUGCGAAAGCAGUGUAUUAAGAUCACAUGAGGAUCACCCAUGUAGAAGGCACGAGCUGAU	43.7	626	–	–
CACGAGCUAGGAUAUACAUGAGGAUCACCCAUGUAAGUCAUGCGGUCACAUCUGACAGGUAGAAGGAGCGCGUC	39.3	126	–	–
AUAAUGUAAGGAUAUCAGUCGUAAUUAAUUUAAUUAUCGACUGAGAAGGUACAUGAGGAUCACCCAUGUGGUCA	916	102	–	–
AGAAACUACGAGAAGGACAUGUGGUCCUUCAGUUACAUGAGGAUCACCCAUGUAGGAUAUAAAAGUUUCAGGAUCGUGAGAUCA	6.78	7.1	–	–
ACCGAUAGAGGAUAUACAGGUCGAUACAUGAGGAUCACCCAUGUUACCCUCGGUACACCCGUAGAAGGUUGUGGCU	263	248	–	–
UUCUUACGAGGAUAUCGAUGGUGGAACAUGAGGAUCACCCAUGUAUGAGAUAUUGUAUUUCGAGAAGGCGUUCAGU	55.2	36.2	–	–
UCACGGUAUGUAGGAUAUGCAUAGCAUUGCUAUGCAGAAGGACAUGAGGAUCACCCAUGUAUGUAUUCCAUACAAAUCCCGUGU	5.68	5.58	–	–
CACAUGAGGAUCACCCAUGUACUUAAUAUAAAUGUCAGAACCAGAAGGACCAGUUGAUUUGACCGGUAGGAUAUGGGCGGACCG	–	–	18.1	6.89
GCUCUAUGCUAGAAGGCGUGAAACAUGAGGAUCACCCAUGUCAGAGAAAUGAGGAUAUAGCAUAGAGCAAAAGACGGAAACGUC	–	–	11.1	5.61
GUGAGUAGUCAGGAUAUGCUGUACAAAAGUACAGCAGAAGGGAUUACAUGAGGAUCACCCAUGUUUUCUUCAUG	83.5	564	–	–
GGAGACCUCACAGGAUAUGCUGGACUUUGUCCAGCAGAAGGGUGAAAACAUGAGGAUCACCCAUGUAUGGUCUCCAAAUUUAAG	–	–	190	15.3

Sequence	apparent Kd [1] [nM]	apparent Kd [2] [nM]	apparent Kd [3] [nM]	apparent Kd [4] [nM]
UAAGUUGAGGAGAAGGGAGCACAUGAGGAUCACCCAUGUGGUUCUUUGUGCUCAGGAUAUCCAUGGAGCUCCGUCGAGUUCCAG	56.7	16.6	–	–
UUUGUCAUCGAGAAGGCCUCAACAUGAGGAUCACCCAUGUUGUAAUAUGGGAGGAUAUCGAUGAUACAGCUACGUUUCGUAAAA	–	–	20	5.58
GGAUUACAUGAGGAUCACCCAUGUGAGGAUAUCGAUGUCCAGUAAUACGUGCGGGACUCGAGAAGGCACUUGGA	40.1	200	–	–
UUACAUACAAAGGUACAUGAGGAUCACCCAUGUUUGUUGGGAAGAAGGGUAACAGUACUACACAUAUAGGAUAUUUCACAAAUA	–	–	52.4	40
AACGUGUAAGGAUAUGCUGCUCGUCACGAAAGUGAUGAGUAGCAGAAGGUACAUGAGGAUCACCCAUGUAAAGA	31.8	67	–	–
GGUUGGUAUGAUUGGGUAUGAUACAUGAGGAUCACCCAUGUGCAGGAUAUGUUACACUCACGAUGAUAGAAGGGUAGGGUUUGA	305	270	–	–
UCUUUACUGGUCAGGAUAUACAUUCGCUACUCUUUGUAGAAGGGACAUGAGGAUCACCCAUGUACUUUACAUUC	17.9	18	–	–
UGAAAUCAUGUAGGAUAUGCAUGGCGAAGCUGCGCAGAAGGACAUGAGGAUCACCCAUGUUAUAGCUACCCAGUUCGGUGGCAA	37.3	171	–	–
AGUUUACAUGAGGAUCACCCAUGUGAGGAUAUGGUUUCGCUGGCCGUAGCCAGUGGAACCAGAAGGCGCAUGAU	76	349	–	–
AAUAUAGAAGGAUAUGCAGCCGUGAGCCAUAGAGGAGACGAACAUGAGGAUCACCCAUGUAGAAGGUCUCGAUU	13.1	12.4	–	–
UGUUGAUAGCAGAAGGACAUGAGGAUCACCCAUGUAUGGAUACAAAUUUAUGUAGGAUAUGCUAUUAACUAAGAGUGAGCGUUC	9.46	42.5	–	–
GUGGUCAGACAUGAGGAUCACCCAUGUGGAAUAAAUAACGGACAGGAUAUGCAAUAUAGGAUAUAGUAGAAGGGUUGAUUGGUG	–	–	56.5	60.6
AAACCGUGUGGAGGAUAUGCAGUUGAGGUGAGGUAGCAACUCUAUACGACAGCAGAAGGCCACAUGAGGAUCACCCAUGUAGGU	489	158	–	–
UCGUACUUUCGAGGAUAUCGGUGAUAUAUAUUACGAGAAGGCGAUUGUUUGUUUUACGUCUUAGACAUGAGGAUCACCCAUGUA	–	–	40.4	30.5
UUGUUAGGGAGAGGAUAUUGACAUGAGGAUCACCCAUGUAUUUGGGAGUGUUUACUGAAUUCUCACGAGAAGGCUUACGAAUUU	550	471	–	–
GUCAGCUCGUGAGGAUAUACAACACUGCUUCGGCAGUAUAUUAAGAUCACAUGAGGAUCACCCAUGUAGAAGGCACGAGCUGAU	15	284	–	–
UCAAUCACUGGAGGAUAUGUACUAAUUUGCGGUUCCUCGAUAUCUCACAUGAGGAUCACCCAUGUACAGAAGGCUAGUCGGAAA	783	99.7	–	–
UUGCAGUCGUCAGGAUAUAGUAUUACGGCCAUUUAUUUUUUCAUACAUGAGGAUCACCCAUGUCGCUAGAAGGGAUUAUCGAUU	49.1	45.4	–	–
GCAGGUCGUGUGAGGAUAUCAUAGUUUAGCGGAGAUGAGAAGGCACAUGAGGAUCACCCAUGUCCAUCCUGCCU	36	92.6	–	–
AAUUUACAUGAGGAUCACCCAUGUCAGGAUAUGGUUUUAUUUUUUUUUUUUUUUGAUUCCAGAAGGGACAGUUA	21.1	19.7	–	–
GGUAUGUGAGGAUAUGGGAUUGUAGACAUGAGGAUCACCCAUGUCAUGUCCGAUCAUUGCCCAGAAGGUAUCCGCU	25.6	27.1	–	–
CACAAGAAAGUCGAACCGCUAUCUAGAAGGACAACAUGACAACAUGAGGAUCACCCAUGUCAUAUGUAGGAUAUGGAUGGUGGG	8.94	9.14	–	–
GGAUGAUUAAUAGGAUAUUAGUUGUAAAAUGUUUAAGAAGGAUUAAUGAUUUAAACGACCAGUUACAUGAGGAUCACCCAUGUU	–	–	27.9	21.4
UUUUUGUGAGGAUAUCAGUAGUAGAACAAUAGUACUACUACUGAGAAGGCACAUGAGGAUCACCCAUGUUCUUC	29	133	–	–
UGGUGUGAAGGAUAUACAUGAGGAUCACCCAUGUAUGAGGUGUGUGUUGAGGUGGAGGGUAGAAGGUCAGGUGG	30.1	30.6	–	–
GCGUGGAAUACAGGAUAUGUUGUACAAUAAUCUUUGAGGCAUUGAGAUUAUACAGAAGGGUAAACAUGAGGAUCACCCAUGUAA	31	25.1	–	–
AUCCGGCGUGUAGGAUAUGGAUCCGAUUAGGAUCCAGAAGGACAUGAGGAUCACCCAUGUACAUGUAAACAGUCAUCACCGGAG	10.2	56.4	–	–
